Assay [1] concerns Plasmodium falciparum. Kind of assay: Antiplasmodial activity against chloroquine-sensitive Plasmodium falciparum 3D7 assessed as parasite-specific LDH release after 72 hrs by Malstat assay. The note with it: 3D7, 72 h. The class given is functional, organism-based. In a few lines:
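Synchronized 3D7 ring stages seeded at 1% parasitemia with compound (in H2O or DMSO) across 10 pM–100 µM. DMSO 0.5% served as negative control. Cultured 72 h in triplicate, then viability read as Plasmodium lactate dehydrogenase activity (Malstat). Each compound run two to four times. IC50 and standard deviation calculated.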
On the technique in general: LDH in the medium is a marker of cell lysis.

A short description of assay [2]: Cytotoxicity against mouse J774.1 cells after 48 hrs by alamar blue satining. The note with it: J774.1, 48 h. Format: cell-based. The procedure, abridged: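 J774.1 macrophages at 1×10^5 cells/mL in phenol-red-free RPMI (10% FCS, 2 mM glutamine, 10 mM Hepes pH 7.2, 50 µM 2-mercaptoethanol, antibiotics) with increasing compound concentrations, 24 h at 37 °C, 5% CO2. AlamarBlue added to 10%, further 24 and 48 h incubation. Absorbance read at 540 nm against 630 nm reference. Final DMSO ≤1%, duplicates.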
For orientation: The colour change of resazurin is a common sign of viable cells or microbes.

Assay [3] relates to Plasmodium falciparum. Description: Antiplasmodial activity against chloroquine-resistant Plasmodium falciparum Dd2 assessed as parasite-specific LDH release after 72 hrs by Malstat assay. The class given is functional, organism-based. The settings on record: Dd2, 72 h. In a few lines: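 P. falciparum asexual blood stages: synchronized ring-stage cultures at 1% parasitemia, exposed to compounds (in water or DMSO) over 10 pM–100 µM for 72 h in triplicate. 0.5% DMSO served as negative control. Viability was read as parasite lactate dehydrogenase activity (Malstat). Each compound was run two to four times, and IC50 with standard deviation was calculated.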

In assay [4] the test system is Plasmodium falciparum. Kind of assay: Antiplasmodial activity against blood stage forms of chloroquine-sensitive Plasmodium falciparum 3D7 assessed as dysfunctional intracellular membrane biosynthesis at IC50 after 72 hrs by electron microscopy. The class given is functional, organism-based. The procedure, abridged:
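Blood-stage P. falciparum cultured in vitro, exposed 72 h to compound or to 0.5 vol % DMSO control. Fixed in 1% glutaraldehyde/4% paraformaldehyde in PBS, post-fixed in 1% OsO4/1.5% K3[Fe(CN)6], uranyl acetate stained, ethanol-dehydrated and Epon-embedded. Ultrathin sections post-stained with 1% uranyl acetate and examined by transmission EM for intracellular membrane whirls.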

Calls of active or inactive are those of the source. The rule behind the calls is not given here.

What is called IC50 is the midpoint of a concentration-inhibition curve. For `C[N+](C)(CCCCCCCCCC[N+](C)(C)CCCN1C(=O)c2cccc3cccc(c23)C1=O)CCCN1C(=O)c2cccc3cccc(c23)C1=O`, the 50% inhibitory concentration (IC50) in the assay on Plasmodium falciparum [1] is 0.145 µM; in assay [2], > 100 µM.

`C[N+](C)(CCCCCCCC[N+](C)(C)CCCN1C(=O)c2cccc3cccc(c23)C1=O)CCCN1C(=O)c2cccc3cccc(c23)C1=O`: the IC50 with Plasmodium falciparum [1] was 0.064 µM; in assay [2] it was > 100 µM.

With `C[N+](C)(CCCCCCCCCCC[N+](C)(C)CCCN1C(=O)c2cccc3cccc(c23)C1=O)CCCN1C(=O)c2cccc3cccc(c23)C1=O`, the IC50 in the assay on Plasmodium falciparum [1] is 0.17 µM; in assay [2], > 100 µM.

As to `CCC[N+](C)(C)CC(C)(C)CN1C(=O)c2cccc3cccc(c23)C1=O`, the values for the half-inhibitory concentration (IC50) (in the assay with Plasmodium falciparum [1]; in assay [2]; with Plasmodium falciparum [3]) were 9.81 µM, > 100 µM and 8.11 µM, respectively.

For the compound `C[N+](C)(C)CCCCCCCCCCCC[N+](C)(C)C`, the IC50 in the assay with Plasmodium falciparum [1] is 0.395 µM; in assay [2], > 100 µM.

For `CC(C)(CN1C(=O)c2cccc3c(N)ccc(c23)C1=O)C[N+](C)(C)CCCCCC[N+](C)(C)CC(C)(C)CN1C(=O)c2cccc3c(N)ccc(c23)C1=O`, the results for the IC50 (in the assay with Plasmodium falciparum [1]; in assay [2]; with Plasmodium falciparum [3]) were 6.76 µM, > 100 µM and 7.39 µM, respectively.

With `C[N+](C)(CCCC[N+](C)(C)CCCN1C(=O)c2cccc3cccc(c23)C1=O)CCCN1C(=O)c2cccc3cccc(c23)C1=O`, the IC50 (with Plasmodium falciparum [1]; in assay [2]) was > 100 µM throughout.

Turning to `CC(C)(CN1C(=O)c2cccc3cccc(c23)C1=O)C[N+](C)(C)CCCCCCBr`, the IC50 in the assay on Plasmodium falciparum [1] is 0.43 µM; in assay [2], > 100 µM; with Plasmodium falciparum [3], 0.89 µM.

Regarding `CN(C)CCCN1C(=O)c2cccc3cccc(c23)C1=O`, the IC50 (with Plasmodium falciparum [1]; in assay [2]) was > 100 µM each time.

In the case of `CC(C)(CN1C(=O)c2cccc3cccc(c23)C1=O)C[N+](C)(C)CCCCCC[N+](C)(C)CCCN1C(=O)c2cccc3cccc(c23)C1=O`, the IC50 is 0.4 µM in the assay with Plasmodium falciparum [1] and > 100 µM in assay [2]. Besides, the result in the assay on Plasmodium falciparum [4] was Active.

As for `C[N+](C)(CCCCCCCCC[N+](C)(C)CCCN1C(=O)c2cccc3cccc(c23)C1=O)CCCN1C(=O)c2cccc3cccc(c23)C1=O`, the half-inhibitory concentration (IC50) with Plasmodium falciparum [1] was 0.06 µM; in assay [2] it was > 100 µM.

As for `CC(C)(CN1C(=O)c2cccc3cc([N+](=O)[O-])cc(c23)C1=O)C[N+](C)(C)CCCCCC[N+](C)(C)CC(C)(C)CN1C(=O)c2cccc3cc([N+](=O)[O-])cc(c23)C1=O`, the results for the IC50 (with Plasmodium falciparum [1]; in assay [2]) were 0.66 µM and > 100 µM, respectively. The result in the assay on Plasmodium falciparum [4] was Active.

On to `C[N+](C)(C)CCCCCC[N+](C)(C)C` [HEXAMETHONIUM BROMIDE], for which the IC50 (in the assay on Plasmodium falciparum [1]; in assay [2]) was > 100 µM throughout.

In the case of `C[N+](C)(CCCN1C(=O)c2cccc3cccc(c23)C1=O)CCC[N+](C)(C)CCCN1C(=O)c2cccc3cccc(c23)C1=O`, the half-maximal inhibitory concentration (IC50) (in the assay with Plasmodium falciparum [1]; in assay [2]) was > 100 µM in each case.

Turning to `CC(C)(CN1C(=O)c2cccc3cccc(c23)C1=O)C[N+](C)(C)CCCCCC[N+](C)(C)CC(C)(C)CN1C(=O)c2cccc3cccc(c23)C1=O`, the IC50 in the assay on Plasmodium falciparum [1] was 0.8 µM; in assay [2] it was > 100 µM.

For the compound `C[N+](C)(C)CCCCCCCCCC[N+](C)(C)C` [DECAMETHONIUM BROMIDE], the IC50 is 0.911 µM with Plasmodium falciparum [1] and > 100 µM in assay [2].

Consider `C[N+](C)(CCCCCCC[N+](C)(C)CCCN1C(=O)c2cccc3cccc(c23)C1=O)CCCN1C(=O)c2cccc3cccc(c23)C1=O`, for which the IC50 in the assay on Plasmodium falciparum [1] is 0.51 µM; in assay [2], > 100 µM.

In the case of `CC(C)(CN1C(=O)c2cccc3cc(N)cc(c23)C1=O)C[N+](C)(C)CCCCCC[N+](C)(C)CC(C)(C)CN1C(=O)c2cccc3cc(N)cc(c23)C1=O`, the IC50 in the assay with Plasmodium falciparum [1] is 22.6 µM; in assay [2] it was > 100 µM.

On to `C[N+](C)(CCCCC[N+](C)(C)CCCN1C(=O)c2cccc3cccc(c23)C1=O)CCCN1C(=O)c2cccc3cccc(c23)C1=O`, for which the IC50 (in the assay with Plasmodium falciparum [1]; in assay [2]) was > 100 µM throughout.

Turning to `C[N+](C)(CCCCCCCCCCCC[N+](C)(C)CCCN1C(=O)c2cccc3cccc(c23)C1=O)CCCN1C(=O)c2cccc3cccc(c23)C1=O`, the results for the IC50 (in the assay on Plasmodium falciparum [1]; in assay [2]) were 0.219 µM and > 100 µM, respectively.

With `C[N+](C)(CCCCCC[N+](C)(C)CCCN1C(=O)c2cccc3cccc(c23)C1=O)CCCN1C(=O)c2cccc3cccc(c23)C1=O`, the IC50 in the assay with Plasmodium falciparum [1] is 7.99 µM; in assay [2], > 100 µM.

In the case of `CC(C)(CN1C(=O)c2cccc3c([N+](=O)[O-])ccc(c23)C1=O)C[N+](C)(C)CCCCCC[N+](C)(C)CC(C)(C)CN1C(=O)c2cccc3c([N+](=O)[O-])ccc(c23)C1=O`, the IC50 in the assay with Plasmodium falciparum [1] was 3.48 µM; in assay [2], > 100 µM.

Values taken from ChEMBL document CHEMBL1158566, “The bisnaphthalimides as new active lead compounds against Plasmodium falciparum” (Bioorg Med Chem, 2010).
